Bioassay records deposited in PubChem BioAssay by several laboratories.
Shown are actives, neighbours in structure and some others; about 1.4% of the full set was active somewhere.
DDE Tn6 FP inh – DD(E)-Tn6 binding inhibition, primary FP screen. inhibition, % at 8.3 µM. P02675. hit rate 0.21% among 370,000. AID 720509. Fibrin DD(E) TRITC-Tn6 fluorescence polarization displacement;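 active = inhibition above a per-campaign cutoff: mean of compounds within control limits plus 3 SD, cut at about 15% in these data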;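 also: 0% = median of all compound wells on the plate and 100% = blocking peptide control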
H9c2 TAG inh – reduces triacylglycerol accumulation in H9c2 cells | Nile Red lipid (TAG) fluorescence; cells loaded with 200 µM oleic acid | inhibition, % at 12.5 µM | hit rate 0.66% among 230,000 | AID 651582;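 active = pattern-corrected inhibition of lipid staining of at least 50% with the nuclear-stain viability signal not falling by more than 50%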;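 also: 0% = DMSO wells and 100% = triacsin C control wells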
Tn7 DDE FP – disrupts Tn7 cyclic peptide binding to fibrin D-Dimer-E complex | AID 720508 | FP displacement of FITC-Tn7 peptide from fibrin DD(E); 0% = median of compound wells per plate | hit rate 0.13% among 370,000 | inhibition, % at 8.3 µM | P02675;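 active = inhibition above the mean of compounds falling within the control limits plus 3 SD of them, cut at about 14% in these data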;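 also: 0% = plate median of compound wells and 100% = 10 µM Aha-Tn7 peptide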
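Test system: human clot-derived fibrin DD(E) complex / Quantity: 2 µM final DD(E) protein / Incubation: 10 min plus 3 h, room temperature / Measured by: fluorescence polarization / Benchmarks: high control of 10 µM Aha-Tn7 peptide / Replicates: singlicate testing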
H9c2 protect – myocardial damage modulation in H9c2 cells; H9c2 cardiomyocytes, H2O2 injury protection, ATPLite, 2 h; protection from H2O2 cell death, % at 20 µM; hit rate 0.63% among 360,000;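 active = compounds giving at least 50% protection of heart cells from peroxide-induced death in the single-dose screen, raw or plate-pattern-corrected value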;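 also: 0% = DMSO wells with peroxide and 100% = DMSO wells without peroxide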
DAGLB inh – blocks human DAGLB lipase activity | Q8NCG7 | HEK293T DAGLB membrane lysate, EnzChek fluorogenic substrate | inhibition, % at 5.17 µM | hit rate 0.059% among 340,000 | AID 504411; in the data active = inhibition above about 34%;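 also: 0% = enzyme with vehicle and 100% = wells lacking enzyme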
Target sequence (Q8NCG7 whole entry, looked up): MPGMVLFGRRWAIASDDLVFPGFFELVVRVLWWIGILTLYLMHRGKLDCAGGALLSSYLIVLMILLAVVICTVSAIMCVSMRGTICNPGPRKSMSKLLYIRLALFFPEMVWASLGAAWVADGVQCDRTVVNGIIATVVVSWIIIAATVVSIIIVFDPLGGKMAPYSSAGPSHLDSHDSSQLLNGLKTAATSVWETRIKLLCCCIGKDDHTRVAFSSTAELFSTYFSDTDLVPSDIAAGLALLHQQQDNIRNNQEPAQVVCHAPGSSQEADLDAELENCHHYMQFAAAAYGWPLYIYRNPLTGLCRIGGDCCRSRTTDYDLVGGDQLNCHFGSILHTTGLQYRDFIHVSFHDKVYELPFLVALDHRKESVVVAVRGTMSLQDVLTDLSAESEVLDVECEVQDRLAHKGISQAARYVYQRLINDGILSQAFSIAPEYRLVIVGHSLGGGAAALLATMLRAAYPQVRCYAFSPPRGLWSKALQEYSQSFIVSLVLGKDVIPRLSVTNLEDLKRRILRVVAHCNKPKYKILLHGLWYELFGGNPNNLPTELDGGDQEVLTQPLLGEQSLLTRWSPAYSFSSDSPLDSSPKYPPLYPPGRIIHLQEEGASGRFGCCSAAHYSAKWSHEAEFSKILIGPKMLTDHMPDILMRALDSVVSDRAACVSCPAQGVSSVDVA
MT1-MMP act inh – inhibitors of human MT1-MMP activation | AID 651647 | GFP/RFP ratio change, % at 20 µM | HT1080 RFP-PRO-GFP cells, GFP/RFP ratio fluorescence, overnight; percent of plate control window, DMSO zero | hit rate 0.061% among 360,000 | P50281;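 active = GFP/RFP ratio change of at least 30% with cell ATP level not reduced by more than half and red fluorescence within 50% of control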
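Assay system: RFP-PRO-GFP reporter HT1080 cells; read-out basis: GFP/RFP fluorescence ratio; benchmarks: DMSO wells and RFP-L50D-GFP cells; doses: 20 µM single dose, 1% DMSO; schedule: overnight cell settling, then overnight compound exposure, 37 °C, 5% CO2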
* = called active by the depositor; . = not tested or not shown.

SMILES	DDE Tn6 FP inh	H9c2 TAG inh	Tn7 DDE FP	H9c2 protect	DAGLB inh	MT1-MMP act inh
Cc1ccc(NC(=O)CCCc2nc3ccccc3c(=O)[nH]2)c(Cl)c1	2.0	18.9	2.3	63.3*	1.5	-3.8
CCC(=O)NC(c1cc(Cl)c2cccnc2c1O)C1CC1 (centres undefined)	3.2	52.2*	5.4	32.9	6.3	3.6
CCOC(=O)Cc1csc(NC(=O)CSc2nnc(-c3ccncc3)o2)n1	3.3	.	-6.8	-7.1	.	2.4
COc1ccc(/C=C/c2ccc3c(Br)ccc(O)c3n2)cc1	-1.4	.	-0.8	61.8*	-2.7	8.3
Cc1ccc(N(CCC#N)C(=O)CSc2nc3ccccc3c(=O)[nH]2)cc1	3.1	6.7	-5.1	80.1*	1.3	-4.5
CN1[C@H](Cc2ccccc2)COc2cc(N3CCSCC3)ccc2S1(=O)=O	0.4	.	-1.8	.	.	.
CCOc1cc(CNc2ccc(N3CCCC3)cc2)cc(Cl)c1OC	12.0	.	2.2	-5.4	7.7	-3.5
CCOC(=O)c1cccc(S(=O)(=O)N(CCO)Cc2cc3cc(OC)ccc3[nH]c2=O)c1	.	.	.	9.0	-1.9	10.4
O=C(O)c1nn(CCOc2ccc(Br)cc2)c(=O)c2ccccc12	-0.9	.	1.6	55.4*	-4.2	1.6
Cc1cc(O)c(C=Nc2ccc(N3CCOCC3)cc2)c(C)c1Cl	-3.9	.	2.7	83.1*	0.9	5.2
CN(N=Cc1ccc(N(C)C)cc1)C(=O)c1ccccc1N	0.4	.	-3.7	.	.	.
O=c1[nH]nc(-c2cccs2)c2ccccc12	-3.6	-1.9	4.1	69.5*	-1.9	0.7
CCN(CC)CCC(=O)Nc1cccc2c1C(=O)c1ccccc1C2=O	-5.0	93.1*	2.5	2.1	.	-7.3
COc1ccc(-c2cc(=O)oc3cc(OC(=O)C4CCCCC4)ccc23)cc1	-6.6	8.7	4.2	52.4*	-4.8	-9.5
CCN(CC)CCNC(=O)c1cc2c(-c3ccc(Cl)cc3)nn(C)c2s1	2.5	65.1*	-3.8	10.5	2.9	-0.9
COc1ccccc1Nc1cc2cc(Br)ccc2c(=O)[nH]1	-3.4	17.5	-5.8	0.2	-14.9	-11.3
COC(=O)[C@]12C[C@H](CC(=O)NCCc3ccccc3OC)C(=O)N(Cc3ccccc3)C1=C[C@H](C(C)(C)C)O[C@@H]2C	-8.2	.	2.3	.	.	.
COc1ccc(-c2cc(=O)c3ccccc3[nH]2)cc1	10.1	-75.6	-1.9	56.4*	2.2	3.1
CCCNC(=O)c1ccc2c(=O)c(O)c(-c3ccc(Cl)c([N+](=O)[O-])c3)[nH]c2c1	-13.8	20.2	-2.2	68.3*	11.8	19.6
C=C1C(=O)C23C(O)C1CCC2C12CCCC(C)(COC(C)=O)C1C(O)C3(O)OC2 (centres undefined)	-3.4	93.0*	-1.5	-19.7	1.4	5.6
COC(=O)c1cc(Cl)c(NC(=O)/C=C/c2ccc(OC)c(OC)c2)cc1OC	-6.0	.	2.4	68.0*	0.0	6.4
C[C@@H]1ON(C)[C@H]2C[C@H]3c4[nH]c5ccc(-c6ccc7c(c6)OCO7)cc5c4CCN3C[C@@H]12	-4.2	16.5	0.6	62.2*	2.5	-4.8
CCCCC#Cc1ccccc1COC[B-](F)(F)F	2.8	.	2.5	.	.	.
C=CCN1C(=O)/C(=C/c2ccc(OCC(=O)O)cc2)S/C1=N/c1nccs1	4.0	.	-4.0	7.9	15.1	2.2
Cc1ccc(-c2n[nH]c(=O)c3ccccc23)cc1S(=O)(=O)NCC1CCCO1 (centres undefined)	3.5	.	9.1	71.3*	1.9	-1.5
SMILES	DDE Tn6 FP inh	H9c2 TAG inh	Tn7 DDE FP	H9c2 protect	DAGLB inh	MT1-MMP act inh
CCCC(=O)N1CCC(C(=O)NC2CCCc3ccccc32)CC1 (centres undefined)	11.7	.	0.0	.	.	.
CC(=O)NC(c1ccc(F)c(F)c1)c1nc(-c2ccccc2C)cs1 (centres undefined)	8.7	-3.1	0.2	-8.3	.	-5.8
C[C@@H]1OCN(C)[C@H]2C[C@H]3c4[nH]c5cccc(-c6ccc7c(c6)OCO7)c5c4CCN3C[C@@H]12	9.2	.	0.0	.	.	.
Cc1sc2nc(CSCC(=O)N(C)CC(=O)Nc3ccc(F)cc3)[nH]c(=O)c2c1C	3.9	-1.3	1.7	53.8*	-2.2	-44.2
O=C(CCc1nc(-c2ccccc2F)no1)NCCc1c[nH]c2ccccc12	-2.8	.	1.0	.	.	.
Cc1nn(-c2ccc([N+](=O)[O-])cc2)c2c1C(c1cccc(Br)c1)N1C(=N2)C(=O)Nc2ccccc21 (centres undefined)	-0.8	.	1.4	55.7*	0.6	-35.8
COc1cc(C(=O)Nc2ccc(NC(=O)c3ccco3)nc2)cc(OC)c1OC	9.3	12.2	5.8	52.3*	2.2	10.5
COCC(=O)Nc1ccc2c(c1)[C@H]1C[C@@H](CC(=O)NCC3CC3)O[C@H](CO)[C@H]1O2	9.2	.	9.0	.	.	.
O=C(CSc1nc2ccccc2c(=O)[nH]1)N1CCCCC1	-1.4	17.6	4.0	70.9*	-2.1	6.9
N#CCC[C@@H]1CC[C@]2(CCCN(S(=O)(=O)C3CCCCC3)C2)O1	-0.5	.	-4.0	.	.	.
C/C(=N\Nc1nc2ccccc2nc1C)c1ccccc1O	-1.2	52.5*	-2.8	7.3	1.7	5.8
COC(=O)c1ccc(/C=C/c2nc3ccccc3c(=O)[nH]2)cc1	0.3	.	-7.6	-10.0	2.2	-2.0
COCCCNC(=O)C[C@H]1C[C@H](C(=O)N2CCOCC2)[C@@]2(CCC3CCCC3)c3[nH]c4cc(-c5ccco5)ccc4c3CCN2C1=O	-1.5	12.0	2.7	2.1	1.5	-2.5
CCCCCC(=O)N/N=C/c1ccc([N+](=O)[O-])o1	-3.8	.	-4.0	-4.5	3.7	-13.2
CCOC(=O)C1=NOC(C(=O)Nc2cc(C)cc(C)c2)(C(=O)C2CC2)C1 (centres undefined)	-5.3	.	0.9	.	.	.
CCOc1ccc(C2CC=C(C(=O)O)CN2S(=O)(=O)c2ccc(C)cc2)cc1 (centres undefined)	2.1	.	-4.8	.	.	.
C/C(=N\NC(=O)C(C)Oc1ccc([N+](=O)[O-])cc1)c1ccccn1 (centres undefined)	5.2	.	-0.4	50.5*	0.6	10.6
Oc1c(C(c2ccccn2)N2CCCCC2)cc(Cl)c2cccnc12 (centres undefined)	3.8	86.7*	0.6	38.1	8.5	-8.9
CCCCCN(C(=O)CCc1cn(CCCCC)c2ccccc12)c1ccc(Oc2cccnc2)cc1	-6.4	.	-3.5	.	.	.
COc1ccccc1NC(=O)c1ccc(NC(=O)Cc2n[nH]c(=O)c3ccccc23)cc1	-2.8	42.6	1.8	70.5*	3.4	3.7
CS(=O)(=O)Nc1ccc(-c2ccc3nccn3c2)cc1	-5.0	10.6	2.6	51.7*	.	-3.3
Cc1cccc(Nc2ncnc(N)c2[N+](=O)[O-])n1	2.0	2.7	-0.3	-1.9	-2.0	-11.5
